Reference: ChEMBL document CHEMBL1671718, “Anti-Pseudomonas activity of frog skin antimicrobial peptides in a Caenorhabditis elegans infection model: a plausible mode of action in vitro and in vivo” (Antimicrob Agents Chemother, 2010)
≈ marks a conversion by molar mass, not a printed value. Calls of active or inactive are those of the source. The rule behind the calls is not given here. Where a SMILES comes first, the peptide text is derived from it.

How the values were obtained:
Pseudomonas aeruginosa [1] = test: Induction of membrane permeation on multidrug-resistant Pseudomonas aeruginosa clinical isolate infected in Caenorhabditis elegans assessed as increase in membrane permeability assessed as increase in membrane permeability by Sytox green dye influx assay; type: functional, organism-based
How it was run: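 N2 adults infected 16 h, washed in M9, held about 24 h at 25°C on K medium agar to expand gut bacteria (about 1,000 CFU/worm). 200 worms per well in 300 μl K medium with 1 μM Sytox Green, 5 min in the dark; 10 nM peptide added, fluorescence (485/535 nm) read at 25°C until plateau (about 40 min). Controls: 0.3% ethanol-treated infected worms and uninfected worms; two experiments.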

Pseudomonas aeruginosa [2] = test: Antibacterial activity against Pseudomonas aeruginosa ATCC 15692 expressing GFP infected in Caenorhabditis elegans assessed as reduction in viable bacterial count in intestinal lumen after 90 mins by fluorescence microscopy; type: functional, organism-based
How it was run: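 Nematodes infected 16 h with GFP-expressing ATCC 15692 (plasmid pSMC21, ampicillin-selected), moved to OP50 NGM plates with or without 0.5 nM peptide; after 90 min, gut fluorescence viewed by epifluorescence stereomicroscopy (GFP2 filter, ×60).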

Pseudomonas aeruginosa [3] = test: Bactericidal activity against multidrug-resistant Pseudomonas aeruginosa clinical isolate assessed as concentration required for >= 3 log10 CFU/ml reduction in viable bacteria in Mueller-Hinton broth after 90 mins; type: functional; details: 1.5 h
How it was run: (§1)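 Exponential-phase bacteria resuspended at 1 × 10^7 CFU/ml in MHB or PBS; 10 μl incubated with 2-fold peptide dilutions (2–64 μM) in 100 μl, 37°C, 90 min, then plated on LB agar and counted after overnight growth. Value = concentration giving ≥3 log10 CFU/ml reduction. Solvent control 0.6% ethanol.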

Escherichia coli = test: Induction of membrane permeation on GFP expressing Escherichia coli OP50 infected in Caenorhabditis elegans assessed as increase in membrane permeability assessed as increase in membrane permeability after 16 hrs post dose by Sytox green dye influx assay; type: functional, organism-based
Pseudomonas aeruginosa [4] = test: Antibacterial activity against multidrug-resistant Pseudomonas aeruginosa clinical isolate infected in Caenorhabditis elegans assessed as increase in worm survival at 0.3 nM after 40 hrs relative untreated control; type: functional
How it was run: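 N2 young adults infected 6 h at 25°C on modified NGM lawns of clinical isolate, washed in M9, 15 worms/well in 50 μl S medium with E. coli OP50 plus peptide (0.3 or 0.01 nM depending on peptide); 40 h at 25°C. Dead = no movement or muscle tone; at least three experiments, mean ± SD.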

Pseudomonas aeruginosa [5] = test: Antibacterial activity against multidrug-resistant Pseudomonas aeruginosa clinical isolate by broth microdilution method; type: functional
How it was run: (§2)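 Adapted CLSI broth microdilution in Mueller-Hinton broth; mid-log bacteria at 2 × 10^6 CFU/ml mixed 1:1 with peptide dilutions (2-fold series from 20% ethanol stocks, 1–64 μM). Growth read by absorbance at 595 nm after 18–20 h at 37°C; MIC = lowest concentration giving 100% growth inhibition.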

Pseudomonas aeruginosa [6] = test: Antibacterial activity against multidrug-resistant Pseudomonas aeruginosa clinical isolate infected in Caenorhabditis elegans assessed as worm survival at 0.01 nM after 48 hrs; type: functional, organism-based
Pseudomonas aeruginosa [7] = test: Bactericidal activity against multidrug-resistant Pseudomonas aeruginosa clinical isolate assessed as concentration required for >= 3 log10 CFU/ml reduction in viable bacteria in phosphate-buffer saline containing 150 mM sodium salt after 90 mins; type: functional; details: 1.5 h; how it was run: as §1
[8] = Toxicity in human RBC assessed as hemolytic activity upto 64 uM; type: cell-based; details: erythrocyte
How it was run: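 Fresh erythrocytes from healthy human donors, washed three times in 0.9% NaCl, used as a 5% (vol/vol) final suspension. Peptides were dissolved in 20% ethanol and tested at 2 to 64 μM, with agitation at 37°C for 40 min. Hemoglobin release was read as supernatant absorbance at 540 nm. The blank was solvent at 0.6% final; hypotonic lysis gave 100%.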

Pseudomonas aeruginosa [9] = test: Antibacterial activity against multidrug-resistant Pseudomonas aeruginosa clinical isolate infected in Caenorhabditis elegans assessed as reduction in viable bacterial count in intestinal lumen after 24 hrs by agar plate assay relative to untreated worm; type: functional
How it was run: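 Worms infected 6 h, then on OP50 NGM plates with 0.5 nM peptide added. Before and after 1 day, 10 worms per replicate washed three times in M9 with 20 μg/ml gentamicin, lysed in M9–1% Triton X-100, and plated on LB with 100 μg/ml ampicillin; CFU counted after overnight growth at 37°C. At least three experiments.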

Pseudomonas aeruginosa [10] = test: Antibacterial activity against multidrug-resistant Pseudomonas aeruginosa clinical isolate assessed as reduction in viable bacterial count at MIC after 5 mins by time-kill analysis; type: functional
How it was run: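 Bacteria grown in MHB at 37°C, diluted into PBS (about 1 × 10^5 CFU in 100 μl), incubated at 37°C with peptide at its MIC; 10 μl samples taken at intervals, diluted in MHB, plated on LB agar, CFU counted after overnight growth. Controls untreated or 0.6% ethanol solvent; three independent experiments, mean ± SD.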

Pseudomonas aeruginosa [11] = test: Antibacterial activity against multidrug-resistant Pseudomonas aeruginosa clinical isolate infected in Caenorhabditis elegans assessed as increase in worm survival within 6 days agar plate assay relative to untreated worm; type: functional
How it was run: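 Worms infected 6 h, washed in M9, 15 per 3.5-cm NGM plate with E. coli OP50, moved daily to fresh plates freshly spread with 200 μl of 0.5 nM peptide. Death scored as absence of touch-provoked movement over 6 days versus untreated infected worms; at least three experiments.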

Pseudomonas aeruginosa [12] = test: Antibacterial activity against Pseudomonas aeruginosa ATCC 15692 by broth microdilution method; type: functional; how it was run: as §2
Caenorhabditis elegans = test: Toxicity in multidrug-resistant Pseudomonas aeruginosa clinical isolate infected Caenorhabditis elegans induction of worm mortality at >0.01 nM after 48 hrs; type: organism-based; details: in vivo
[13] = Toxicity in human RBC assessed as hemolytic activity at 32 uM; type: cell-based, Erythrocyte; details: red blood cells, read-out: Activity
[14] = Toxicity in human RBC assessed as hemolytic activity <32 to 64 uM; type: cell-based; details: erythrocyte
[15] = Toxicity in human RBC assessed as hemolytic activity at 64 uM; type: cell-based, Erythrocyte; details: red blood cells, read-out: Activity

| SMILES | Activity (Pseudomonas aeruginosa [1]) | Activity (Pseudomonas aeruginosa [2]) | MIC (Pseudomonas aeruginosa [3]) | Activity (Escherichia coli) | fold change (FC) (Pseudomonas aeruginosa [4]) | MIC (Pseudomonas aeruginosa [5]) | Activity (Pseudomonas aeruginosa [6]) | MIC (Pseudomonas aeruginosa [7]) | Activity [8] | fold change (FC) (Pseudomonas aeruginosa [9]) | CFU/ml (Pseudomonas aeruginosa [10]) | fold change (FC) (Pseudomonas aeruginosa [11]) | MIC (Pseudomonas aeruginosa [12]) | Activity (Caenorhabditis elegans) | hemolysis at 32 µM [13] | Activity (Pseudomonas aeruginosa [9]) | Activity [14] | hemolysis at 64 µM [15] |
| --- | --- | --- | --- | --- | --- | --- | --- | --- | --- | --- | --- | --- | --- | --- | --- | --- | --- | --- |
| CC[C@H](C)[C@H](NC(=O)CN)C(=O)N[C@@H](Cc1ccccc1)C(=O)N[C@@H](CO)C(=O)N[C@@H](CCCCN)C(=O)N[C@@H](CC(C)C)C(=O)N[C@@H](C)C(=O)NCC(=O)N[C@@H](CCCCN)C(=O)N[C@@H](CCCCN)C(=O)N[C@@H](CC(C)C)C(=O)N[C@@H](CCCCN)C(=O)N[C@@H](CC(N)=O)C(=O)N[C@@H](CC(C)C)C(=O)N[C@@H](CC(C)C)C(=O)N[C@H](C(=O)N[C@@H](CO)C(=O)NCC(N)=O)[C@@H](C)CC (H-GIFSKLAGKKLKNLLISG-NH2) | Active | Active | 64 µM (≈ 121 µg/mL) | inactive | 4 | 8 µM (≈ 15.1 µg/mL) | inactive | 16 µM | Non-toxic | 5 | 950000 | 2 | 8 µM (≈ 15.1 µg/mL) |  |  |  |  |  |
| CC[C@H](C)[C@H](NC(=O)[C@H](CCCNC(=N)N)NC(=O)CNC(=O)[C@H](CC(C)C)NC(=O)[C@H](Cc1ccccc1)NC(=O)[C@H](CCCCN)NC(=O)[C@H](CO)NC(=O)[C@H](Cc1ccccc1)NC(=O)[C@H](Cc1c[nH]c2ccccc12)NC(=O)[C@H](CCC(N)=O)NC(=O)[C@@H](NC(=O)[C@@H](N)Cc1ccccc1)C(C)C)C(=O)N[C@@H](CC(C)C)C(N)=O [TEMPORIN L] (H-FVQWFSKFLGRIL-NH2) |  |  | > 64 µM |  |  | 64 µM (≈ 105 µg/mL) | inactive | 16 µM |  |  |  |  |  | Toxic |  |  |  |  |
| CC[C@H](C)[C@H](NC(=O)[C@@H]1CCCN1C(=O)[C@H](CC(C)C)NC(=O)[C@@H](N)CC(C)C)C(=O)N[C@H](C(=O)NCC(=O)N[C@@H](CC(N)=O)C(=O)N[C@@H](CC(C)C)C(=O)N[C@@H](CC(C)C)C(=O)N[C@@H](CCCCN)C(=O)N[C@@H](CO)C(=O)N[C@@H](CC(C)C)C(=O)N[C@@H](CC(C)C)C(N)=O)C(C)C (H-LLPIVGNLLKSLL-NH2) |  | Active | > 64 µM |  | 4 | > 64 µM | inactive | > 64 µM |  |  |  |  | > 64 µM |  | 5% | Active | Non-toxic |  |
| CC[C@H](C)[C@H](NC(=O)CN)C(=O)N[C@@H](Cc1ccccc1)C(=O)N[C@@H](CO)C(=O)N[C@@H](CCCCN)C(=O)N[C@@H](CC(C)C)C(=O)N[C@@H](C)C(=O)NCC(=O)N[C@@H](CCCCN)C(=O)N[C@@H](CCCCN)C(=O)N[C@H](C(=O)N[C@@H](CCCCN)C(=O)N[C@@H](CC(N)=O)C(=O)N[C@@H](CC(C)C)C(=O)N[C@@H](CC(C)C)C(=O)N[C@H](C(=O)N[C@@H](CO)C(=O)NCC(=O)N[C@@H](CC(C)C)C(=O)N[C@@H](CCCCN)C(=O)NCC(N)=O)[C@@H](C)CC)[C@@H](C)CC (H-GIFSKLAGKKIKNLLISGLKG-NH2) |  |  | 16 µM (≈ 35 µg/mL) |  |  | 4 µM (≈ 8.74 µg/mL) | inactive | 4 µM | Non-toxic |  | 998000 |  |  |  |  |  |  |  |
| CC[C@H](C)[C@H](NC(=O)CNC(=O)[C@H](CO)NC(=O)[C@H](CC(C)C)NC(=O)[C@@H](NC(=O)[C@H](CCCCN)NC(=O)CNC(=O)[C@@H](NC(=O)[C@H](CC(C)C)NC(=O)[C@@H]1CCCN1C(=O)[C@H](CC(C)C)NC(=O)[C@@H](N)Cc1ccccc1)[C@@H](C)CC)C(C)C)C(=O)N[C@@H](CC(C)C)C(N)=O (H-FLPLIGKVLSGIL-NH2) |  |  | > 64 µM |  |  | > 64 µM | inactive | > 64 µM |  |  |  |  |  |  |  |  | Non-toxic | 12% |
